Test results reported in PMC5064183 (Annals of Dermatology, 2016).

Experiments:
[1] = tested on: Melan-a mouse melanocytes; assay: Melanin content assay in Melan-a cells; assay type: cell-based; conditions: αMSH (10 nM) induced Melan-a cells (Fig. 6B)
Outline: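 Immortal non-tumorigenic mouse melanocytes kept in RPMI 1640 with 10% FBS, 1% penicillin/streptomycin and 200 nM TPA at 37℃, 10% CO2, subcultured every 4th day. Melanin content measured under αMSH (10 nM) stimulation and expressed as % of untreated control alongside MTT viability. Mean±SD; unpaired t-test.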

[2] = tested on: B16F10 mouse melanoma cells; assay: Melanin content assay in B16F10 cells; assay type: cell-based; conditions: αMSH (10 nM) induced B16F10 melanoma cells (Fig. 6A)
Outline: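 B16F10 cells grown in DMEM with 10% FBS and 1% penicillin/streptomycin at 37℃, 5% CO2, under αMSH (10 nM) stimulation. Seeded in 12-well plates for 24 h, refed and held 48 h in triplicate cultures, then trypsinised. Washed twice in PBS, lysed in 1 N NaOH/10% DMSO at 80℃ for 1 h; absorbance 405 nm versus untreated cells. Mean±SD; unpaired t-test.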

[3] = tested on: Mushroom tyrosinase (EC 1.14.18.1); assay: In vitro mushroom tyrosinase assay; assay type: biochemical
Outline: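 Mushroom tyrosinase (EC 1.14.18.1), enzyme stock 1,100 units/ml (0.516 mg/ml) in 0.1 M phosphate buffer, mixed with phosphate buffer, test compound or reference inhibitor, and 5 mM L-dopa solution. Incubated 10 min at 37℃; dopachrome read at 475 nm. % inhibition = (ΔAcontrol−ΔAsample)/ΔAcontrol×100; IC50 = concentration giving 50% inhibition. Triplicate wells; experiments run at least three times; mean±SD, unpaired t-test.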

`OC[C@H]1O[C@@H](Oc2ccc(O)cc2)[C@H](O)[C@@H](O)[C@@H]1O` [Arbutin, hydroquinone-beta-D-glucopyranoside] was tested, and the “effect on melanin content (in words)” value [1] was “inhibited melanin content” and the “effect on melanin content (in words)” value [2] was “inhibited melanin content”.

KA-CDPGYIGSR [KA-CR9] was tested, and the “dose dependence of mushroom tyrosinase inhibition” value ([3]; 5, 10, 20, 40, and 80 µM (Fig. 4, 5)) was “dose-dependent inhibition” and the “maximum inhibitory effect of tyrosinase activity” value ([3]; in vitro tyrosinase screening, as restated in the discussion) was 84%.
